# Measurements taken from ChEMBL document CHEMBL1157095, “Antimalarial versus cytotoxic properties of dual drugs derived from 4-aminoquinolines and Mannich bases: interaction with DNA” (J Med Chem, 2010).
# Active and inactive are the calls of the source. The calls are words filed in the database; no cut-off is given here.
# Columns and labels:
# Nucleic Acid [1] = assay: Binding affinity to polydAdT DNA containing 100% AT assessed as middle of the peak at half height melting temperature at 1 uM by spectrophotometry analysis; format: nucleic-acid assay
# Procedure, shortened: (§1)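 Drug at 1 μM was mixed with DNA at 15 μM base pairs (15:1 bp:drug) in TE with 5 mM NaCl. Absorbance at 260 nm was recorded from 30-97 °C at 0.5 °C/min, with readings every 0.5 °C. Curves were normalized, smoothed and differentiated. Tmmax = derivative peak maximum; Tmint = middle of the integrated area; Tm1/2 = middle of the peak at half height.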
# Plasmodium falciparum [2] = assay: Antiplasmodial activity against chloroquine-susceptible Plasmodium falciparum L1 infected in human erythrocytes assessed as inhibition of [3H]hypoxanthine uptake after 48 hrs; format: functional, organism-based
# Procedure, shortened: (§2)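 Strains were cultured in A-positive human blood in RPMI 1640 with 10% human serum, 25 mM HEPES and 25 mM NaHCO3, under 10% O2/5% CO2/85% N2 at 37 °C. Microtests used 0.5% parasitemia and 1.5% hematocrit. Tritiated hypoxanthine (1 μCi/well) was added at time zero, then 48 h incubation, freeze-thaw, harvest and scintillation counting. IC50 was taken by nonlinear regression against drug-free controls.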
# Plasmodium falciparum [3] = assay: Antiplasmodial activity against chloroquine-susceptible Plasmodium falciparum K14 infected in human erythrocytes assessed as inhibition of [3H]hypoxanthine uptake after 48 hrs; format: functional, organism-based; procedure, shortened: as §2
# Plasmodium falciparum [4] = assay: Antiplasmodial activity against chloroquine-susceptible Plasmodium falciparum W2 infected in human erythrocytes assessed as inhibition of [3H]hypoxanthine uptake after 48 hrs; format: functional, organism-based; procedure, shortened: as §2
# Plasmodium falciparum [5] = assay: Antiplasmodial activity against chloroquine-susceptible Plasmodium falciparum 3D7 infected in human erythrocytes assessed as inhibition of [3H]hypoxanthine uptake after 48 hrs; format: functional, organism-based
# Procedure, shortened: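 Culture in RPMI 1640 with 10% human serum, 25 mM HEPES, 25 mM NaHCO3, A-positive blood, 10% O2/5% CO2/85% N2, 37 C. Isotopic microtest: 0.5% parasitemia, 1.5% hematocrit, 1 μCi tritiated hypoxanthine at time zero, 48 h; freeze-thaw lysis, filter harvest, scintillation count. IC50 = 50% uptake versus drug-free control, nonlinear regression of log dose-response curves.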
# Plasmodium falciparum [6] = assay: Antiplasmodial activity against chloroquine-susceptible Plasmodium falciparum PA infected in human erythrocytes assessed as inhibition of [3H]hypoxanthine uptake after 48 hrs; format: functional, organism-based; procedure, shortened: as §2
# Plasmodium falciparum [7] = assay: Antiplasmodial activity against chloroquine-susceptible Plasmodium falciparum Bres infected in human erythrocytes assessed as inhibition of [3H]hypoxanthine uptake after 48 hrs; format: functional, organism-based; procedure, shortened: as §2
# NCH89 = assay: Antiproliferative activity against human carmustine-resistant NCH-89 cells assessed as BrdU incorporation after 48 hrs; format: functional, cell-based; settings: NCH89, 48 h
# Procedure, shortened: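 NCH89 glioblastoma cells were seeded at 7 × 10^3 cells/well in replicate wells for 24 h. Compound was then added at 0.1-100 μM. After 48 h, BrdU was added at 100 μM final, and incorporation was detected with a BrdU labeling/detection kit.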
# Plasmodium falciparum [8] = assay: Antiplasmodial activity against chloroquine-susceptible Plasmodium falciparum FCM29 infected in human erythrocytes assessed as inhibition of [3H]hypoxanthine uptake after 48 hrs; format: functional, organism-based; procedure, shortened: as §2
# Plasmodium falciparum [9] = assay: Antiplasmodial activity against chloroquine-susceptible Plasmodium falciparum FCR3 infected in human erythrocytes assessed as inhibition of [3H]hypoxanthine uptake after 48 hrs; format: functional, organism-based; procedure, shortened: as §2
# Plasmodium falciparum [10] = assay: Antiplasmodial activity against chloroquine-susceptible Plasmodium falciparum K2 infected in human erythrocytes assessed as inhibition of [3H]hypoxanthine uptake after 48 hrs; format: functional, organism-based; procedure, shortened: as §2
# Plasmodium falciparum [11] = assay: Antiplasmodial activity against chloroquine-susceptible Plasmodium falciparum NF54 infected in human erythrocytes assessed as inhibition of [3H]hypoxanthine uptake after 48 hrs; format: functional, organism-based
# Procedure, shortened: (§3)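 Asynchronous ring-stage cultures in human A Rh+ erythrocytes (RPMI 1640, HEPES, NaHCO3, hypoxanthine, 0.5% Albumax II, 5% CO2, 37 C), 1% parasitemia; top final drug concentration 30 μM. After 24 h, [3H]-hypoxanthine (0.2 μCi/well) added, further 48 h incubation; plates freeze-thawed, harvested, uptake counted; IC50 calculated.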
# Nucleic Acid [12] = assay: Binding affinity to pUC18 DNA containing 50% AT assessed as middle of the integrated surface melting temperature at 1 uM by spectrophotometry analysis; format: nucleic-acid assay; procedure, shortened: as §1
# Plasmodium falciparum [13] = assay: Antiplasmodial activity against chloroquine-resistant Plasmodium falciparum Dd2 infected in human erythrocytes assessed as inhibition of [3H]hypoxanthine uptake after 48 hrs; format: functional, organism-based
# Procedure, shortened: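 Ring-stage infected erythrocytes (0.5% parasitemia, 2.5% hematocrit) exposed to compounds 48 h, then radioactive hypoxanthine 24 h; radioactivity in precipitable material taken as proliferation index for IC50.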
# MRC5 = assay: Cytotoxicity against human MRC5 after 3 days; format: cell-based; settings: MRC5, 72 h
# Procedure, shortened: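 MRC-5SV2 cells were grown in Earle's MEM with 5% FCSi and plated at about 10^4 cells/well. After 3 days of incubation, viability was read fluorimetrically with resazurin (ex 550/em 590 nm). Growth reduction was expressed relative to untreated control wells, and CC50 was derived.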
# Nucleic Acid [14] = assay: Binding affinity to polydAdT DNA containing 100% AT assessed as maximum melting temperature at 1 uM by spectrophotometry analysis; format: nucleic-acid assay; procedure, shortened: as §1
# Nucleic Acid [15] = assay: Binding affinity to pUC18 DNA containing 50% AT assessed as maximum melting temperature at 1 uM by spectrophotometry analysis; format: nucleic-acid assay; procedure, shortened: as §1
# Plasmodium berghei [16] = assay: Antiplasmodial activity against Plasmodium berghei ANKA infected in Swiss mice (Mus musculus) assessed as reduction of parasitaemia at 50 mg/kg, intraperitoneally daily for 4 days; format: functional, organism-based; design: dose 50 mg/kg
# Procedure, shortened: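 Swiss mice (18-20 g) infected intravenously on day 0 with 2 × 10^6 P. berghei ANKA parasitized red cells. Compound was freshly prepared in 10% DMSO in sterile PBS and given ip, first 2 h postinfection, then on days +1-3 (4-day suppressive test). On day +4, parasitemia was counted microscopically on Giemsa-stained tail-blood films.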
# Plasmodium falciparum [17] = assay: Antiplasmodial activity against chloroquine-susceptible Plasmodium falciparum 8425 infected in human erythrocytes assessed as inhibition of [3H]hypoxanthine uptake after 48 hrs; format: functional, organism-based; procedure, shortened: as §2
# Plasmodium falciparum [18] = assay: Antiplasmodial activity against chloroquine, pyrimethamine, cycloguanil-resistant Plasmodium falciparum K1 infected in human erythrocytes assessed as inhibition of [3H]hypoxanthine uptake after 48 hrs; format: functional, organism-based; procedure, shortened: as §3
# Plasmodium falciparum [19] = assay: Antiplasmodial activity against chloroquine-susceptible Plasmodium falciparum D6 infected in human erythrocytes assessed as inhibition of [3H]hypoxanthine uptake after 48 hrs; format: functional, organism-based; procedure, shortened: as §2
# Nucleic Acid [20] = assay: Binding affinity to pUC18 DNA containing 50% AT assessed as middle of the peak at half height melting temperature at 1 uM by spectrophotometry analysis; format: nucleic-acid assay; procedure, shortened: as §1
# Mus musculus [21] = assay: Toxicity in ip dosed Swiss mouse assessed as mortality at 50 mg/kg, ip; format: organism-based; design: dose 50 mg/kg, route intraperitoneal; settings: in vivo
# Procedure, shortened: (§4)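 Peters 4-day suppressive test, P. berghei ANKA: 18-20 g mice infected iv with 2 × 10^6 parasitized red cells day 0; compounds freshly made in 10% DMSO in sterile PBS, given ip from 2 h postinfection and on days 1-3; daily dose 30 mg/kg or 50 mg/kg; deaths recorded.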
# Nucleic Acid [22] = assay: Binding affinity to pUC18 DNA at pH 7.5 by UV-Vis spectrophotometry analysis; format: nucleic-acid assay
# Procedure, shortened: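 A 10 μM drug solution was titrated at room temperature with linearized pUC18 DNA (50% AT), 0.1-50 μM base pairs final. Buffer was TE (10 mM Tris-HCl, 0.1 mM EDTA) with 5 mM NaCl, ionic strength 12 mM. UV-Vis absorption spectra were recorded at 220-380 nm. Kd = DNA concentration at which half the drug is bound.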
# Mus musculus [23] = assay: Toxicity in ip dosed Swiss mouse assessed as mortality at 30 mg/kg, ip; format: organism-based; design: dose 30 mg/kg, route intraperitoneal; settings: in vivo; procedure, shortened: as §4
# Nucleic Acid [24] = assay: Binding affinity to pUC18 DNA at pH 7.5 by spectrofluorimetry analysis; format: nucleic-acid assay
# Procedure, shortened: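 A 1-10 μM drug solution was titrated at room temperature with linearized pUC18 DNA (50% AT), 0.1-50 μM base pairs final, in TE buffer with 5 mM NaCl (ionic strength 12 mM). Fluorescence used excitation at 320 nm and emission at 340-500 nm, corrected for buffer and instrument response. Kd = DNA concentration giving half-bound drug.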
# Plasmodium falciparum [25] = assay: Antiplasmodial activity against chloroquine-susceptible Plasmodium falciparum Voll infected in human erythrocytes assessed as inhibition of [3H]hypoxanthine uptake after 48 hrs; format: functional, organism-based; procedure, shortened: as §2
# Nucleic Acid [26] = assay: Binding affinity to polydAdT DNA containing 100% AT assessed as middle of the integrated surface melting temperature at 1 uM by spectrophotometry analysis; format: nucleic-acid assay; procedure, shortened: as §1
# Plasmodium berghei [27] = assay: Antiplasmodial activity against Plasmodium berghei ANKA infected in Swiss mice (Mus musculus) assessed as reduction of parasitaemia at 10 mg/kg, intraperitoneal every day for 4 days; format: functional; settings: ip, 96 h
SMILES,Tm (Nucleic Acid [1]) [°C],IC50 (Plasmodium falciparum [2]) [µM],IC90 (Plasmodium falciparum [2]) [µM],IC50 (Plasmodium falciparum [3]) [µM],IC90 (Plasmodium falciparum [3]) [µM],IC50 (Plasmodium falciparum [4]) [µM],IC90 (Plasmodium falciparum [4]) [µM],IC50 (Plasmodium falciparum [5]) [µM],IC90 (Plasmodium falciparum [5]) [µM],IC50 (Plasmodium falciparum [6]) [µM],IC90 (Plasmodium falciparum [6]) [µM],IC50 (Plasmodium falciparum [7]) [µM],IC90 (Plasmodium falciparum [7]) [µM],IC50 (NCH89) [µM],IC50 (Plasmodium falciparum [8]) [µM],IC90 (Plasmodium falciparum [9]) [µM],IC90 (Plasmodium falciparum [10]) [µM],IC90 (Plasmodium falciparum [17]) [µM],IC90 (Plasmodium falciparum [19]) [µM],IC90 (Plasmodium falciparum [25]) [µM],further results
Clc1ccc2c(NCCNC(CCN3CCCCC3)c3ccccc3)ccnc2c1 (stereo not given),46.5,0.0439,0.0735,0.076,0.205,0.044,0.0746,0.0099,0.0158,0.0412,0.0689,0.0465,0.0767,5.6,0.135,0.0731,0.105,0.0128,0.016,0.0684,IC90 (Plasmodium falciparum [8]): 0.296 µM; IC50 (Plasmodium falciparum [9]): 0.0442 µM; IC50 (Plasmodium falciparum [10]): 0.0581 µM; IC50 (Plasmodium falciparum [11]): 0.0087 µM; Tm (Nucleic Acid [12]): 74.4 °C; IC50 (Plasmodium falciparum [13]): 0.0239 µM; IC50 (MRC5): 8 µM; Tm (Nucleic Acid [14]): 46 °C; Tm (Nucleic Acid [15]): 73 °C; Activity (Plasmodium berghei [16]): Active; IC50 (Plasmodium falciparum [17]): 0.008 µM; IC50 (Plasmodium falciparum [18]): 0.0326 µM; IC50 (Plasmodium falciparum [19]): 0.0109 µM; Tm (Nucleic Acid [20]): 75 °C; Activity (Mus musculus [21]): Toxic; Kd (Nucleic Acid [22]): 1 µM; Activity (Mus musculus [23]): Toxic; Kd (Nucleic Acid [24]): 4 µM; IC50 (Plasmodium falciparum [25]): 0.0385 µM; Tm (Nucleic Acid [26]): 46.4 °C
CCNCc1cc(Nc2ccnc3cc(Cl)ccc23)ccc1O [DESETHYL AMODIAQUINE],,0.0861,0.125,0.16,0.22,0.146,0.202,0.0195,0.0314,0.0728,0.106,0.1,0.143,,0.318,0.13,0.144,0.0414,0.037,0.113,IC90 (Plasmodium falciparum [8]): 0.407 µM; IC50 (Plasmodium falciparum [9]): 0.0791 µM; IC50 (Plasmodium falciparum [10]): 0.0912 µM; IC50 (Plasmodium falciparum [17]): 0.0264 µM; IC50 (Plasmodium falciparum [19]): 0.0175 µM; IC50 (Plasmodium falciparum [25]): 0.0775 µM
CCN(CC)CCCC(C)Nc1ccnc2cc(Cl)ccc12 (stereo not given) [CHLOROQUINE],47,,0.418,,1.13,,0.693,,,,0.483,,0.614,41.2,,0.685,0.912,0.0592,0.0444,0.316,Tm (Nucleic Acid [12]): 73.7 °C; IC50 (MRC5): 64 µM; Tm (Nucleic Acid [14]): 46.9 °C; Tm (Nucleic Acid [15]): 73.2 °C; inhibition in vivo at 10 mg/kg (Plasmodium berghei [27]): 98.9%; Tm (Nucleic Acid [20]): 74.7 °C; Kd (Nucleic Acid [22]): 7.5 µM; Kd (Nucleic Acid [24]): 9 µM; Tm (Nucleic Acid [26]): 46.6 °C
